The source of these data is BindingDB's records for doi:10.1021/jm980495r (Institute of Mutagenesis and Differentiation, 1999).

The structures appear in SMILES notation.

For one experiment, the target named is T1, B2 bradykinin receptor (Cavia porcellus, UniProt O70526).
T1 sequence (O70526 whole entry): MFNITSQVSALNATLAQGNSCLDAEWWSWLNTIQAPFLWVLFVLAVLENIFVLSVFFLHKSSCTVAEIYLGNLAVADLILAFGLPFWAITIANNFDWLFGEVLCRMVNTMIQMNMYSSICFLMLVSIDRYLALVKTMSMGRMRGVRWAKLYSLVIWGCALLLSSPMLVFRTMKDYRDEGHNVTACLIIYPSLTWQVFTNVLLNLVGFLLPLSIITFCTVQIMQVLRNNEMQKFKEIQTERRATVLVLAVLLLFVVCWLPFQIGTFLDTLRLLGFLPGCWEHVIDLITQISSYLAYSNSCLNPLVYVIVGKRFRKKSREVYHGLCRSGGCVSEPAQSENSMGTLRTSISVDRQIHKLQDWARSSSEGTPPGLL
Nature of the experiment: Antagonistic activity against Bradykinin receptor B2 of guinea pig ileum longitudinal smooth muscle. The gist of the method: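 Guinea pig ileum longitudinal muscle-myenteric plexus strips in oxygenated (95% O2/5% CO2) Krebs with indomethacin, guanethidine (3 μM each), chlorpheniramine, atropine (1 μM each). Cumulative BK curves with thiorphan, bestatin, captopril (1 μM each); antagonist given 15 min before repeat curve at 1–10 μM. Contraction read-out; pA2 (dose ratio 2), mean ± SE of 4–15 experiments.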

The target in another experiment is T2, B1 bradykinin receptor (Rattus norvegicus, UniProt P97583).
T2 sequence (P97583 whole entry): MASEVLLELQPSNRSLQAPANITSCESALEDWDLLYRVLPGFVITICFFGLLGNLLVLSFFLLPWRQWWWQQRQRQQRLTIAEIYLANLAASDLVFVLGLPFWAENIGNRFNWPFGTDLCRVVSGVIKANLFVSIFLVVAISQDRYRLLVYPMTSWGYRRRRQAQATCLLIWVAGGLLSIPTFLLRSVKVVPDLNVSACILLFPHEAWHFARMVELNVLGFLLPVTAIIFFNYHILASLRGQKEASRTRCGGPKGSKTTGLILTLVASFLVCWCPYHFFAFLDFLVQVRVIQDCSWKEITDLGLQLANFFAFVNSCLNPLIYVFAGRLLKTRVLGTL
Nature of the experiment: Antagonistic activity against Bradykinin receptor B1 of rat ileum longitudinal smooth muscle. The gist of the method: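 Rat ileum longitudinal muscle-myenteric plexus strips in oxygenated (95% O2/5% CO2) Krebs with indomethacin, guanethidine (3 μM each), chlorpheniramine, atropine (1 μM each). Cumulative desArg9-BK curves with thiorphan, bestatin, captopril (1 μM each); antagonist given 15 min before repeat curve at 1–10 μM. Contraction read-out; pA2 (dose ratio 2), mean ± SE of 4–15 experiments.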

Broadly, the Kd is the concentration at which binding is half-saturated. The low end stands for tighter binding, the high end for weaker binding. Consider `N=C(N)NCCC[C@H](NC(=O)[C@H](CCCCN)NC(=O)[C@@H](N)CCCCN)C(=O)N1CCC[C@H]1C(=O)N1CC(O)C[C@H]1C(=O)NCC(=O)N[C@H](C(=O)N[C@@H](CO)C(=O)N[C@@H](C(=O)N1C(C(=O)O)C[C@@H]2CCCC[C@@H]21)C1Cc2ccccc2C1)C1Cc2ccccc2C1` (some centres undefined) [B-9858], for which the Kd was found to be 3160 nM on B2 bradykinin receptor and 7.94 nM at B1 bradykinin receptor.
As for `N=C(N)NCCC[C@@H](N)C(=O)N[C@@H](CCCNC(=N)N)C(=O)N1CCC[C@H]1C(=O)N1CC(O)C[C@H]1C(=O)NCC(=O)N[C@H](C(=O)N[C@@H](CO)C(=O)N[C@@H](C(=O)N1C(C(=O)N[C@H](CCCNC(=N)N)C(=O)O)C[C@@H]2CCCC[C@@H]21)C1Cc2ccccc2C1)C1Cc2ccccc2C1` (some centres undefined) [B-9430], the dissociation constant Kd was 6.31 nM at B2 bradykinin receptor and 19.9 nM at B1 bradykinin receptor.
